# PubChem BioAssay
# The source made the active and inactive calls.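 Rule for the calls, unless noted: active = mean duplicate potentiation above the buffer control mean plus 5 SD of buffer wells; inactive = the rest.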
# What was measured:
# [1] = nonspecific flux increase, KCNQ1-free cells – parental CHO cells, counter-screen for KCNQ1 potentiator project (AID 493006;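 active = duplicate-averaged activation above buffer control mean plus 5 SD of those controls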;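 for activation: fluorescence ratio of max minus min over baseline after K+ and Tl+ depolarization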); settings: parental CHO-K1 cells, FluxOR thallium flux, at 10 µM; active compounds read high
# Outline: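 Material: untransfected host CHO-K1 cells with FluxOR thallium dye. Timing: overnight 37 °C plating, 90 min RT dye, 20 min compound. Detection: kinetic FluxOR fluorescence, 10 s baseline, 110 s after stimulus. Read-out basis: max-minus-min fluorescence over baseline, percent of buffer-to-R-L3 span. Replicates: duplicate wells per compound, percent values averaged.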
# [2] = biological target: Potassium voltage-gated channel subfamily KQT member 1 (Homo sapiens) (UniProt P51787); experiment: enhancement of KCNQ1 channel thallium flux – FluxOR thallium flux, CHO cells, duplicates, confirmation (AID 493007;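 active = potentiation averaged over duplicate wells exceeding buffer-only control mean by more than 3 SD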;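 for outcome: cells depolarized by a potassium plus thallium sulfate stimulus after compound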); settings: KCNQ1 cell line, FluxOR thallium flux fluorescence, at 10 µM; active compounds read high, % of reference activator effect, buffer zero
# Potassium voltage-gated channel subfamily KQT member 1 (Homo sapiens), sequence (P51787 whole entry, looked up): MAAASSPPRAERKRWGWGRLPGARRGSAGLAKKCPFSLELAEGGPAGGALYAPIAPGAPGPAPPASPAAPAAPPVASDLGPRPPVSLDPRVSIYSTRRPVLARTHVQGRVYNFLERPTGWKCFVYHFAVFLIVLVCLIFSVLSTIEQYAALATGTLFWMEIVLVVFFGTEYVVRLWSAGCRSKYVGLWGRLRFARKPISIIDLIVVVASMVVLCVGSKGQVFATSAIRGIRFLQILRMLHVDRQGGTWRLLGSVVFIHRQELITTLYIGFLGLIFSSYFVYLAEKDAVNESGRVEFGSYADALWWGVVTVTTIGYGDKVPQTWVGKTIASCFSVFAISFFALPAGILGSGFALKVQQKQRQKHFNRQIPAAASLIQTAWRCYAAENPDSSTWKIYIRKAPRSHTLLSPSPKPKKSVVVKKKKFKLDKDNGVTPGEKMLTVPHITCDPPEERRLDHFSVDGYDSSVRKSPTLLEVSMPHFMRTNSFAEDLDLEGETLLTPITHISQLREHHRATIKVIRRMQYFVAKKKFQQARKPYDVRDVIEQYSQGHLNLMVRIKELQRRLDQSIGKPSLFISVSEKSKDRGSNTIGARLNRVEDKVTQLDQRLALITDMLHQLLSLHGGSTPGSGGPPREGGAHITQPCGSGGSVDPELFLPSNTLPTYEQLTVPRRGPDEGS
# Outline: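 Test system – KCNQ1-expressing CHO cell line · Incubation – FluxOR dye loading 90 min, compound exposure 20 min, room temperature · Detection – FluxOR Tl+ flux fluorescence, 10 s baseline plus 110 s recording · Controls – buffer-only wells as 0% and R-L3 activator as 100%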
# [3] = biological target: Potassium voltage-gated channel subfamily KQT member 2 (Rattus norvegicus) (UniProt O88943); experiment: KCNQ2 thallium flux enhancement – KCNQ2-CHO-K1 cells, selectivity assay for KCNQ1 potentiator project (AID 493009); settings: FluxOR thallium flux fluorescence, at 10 µM; active compounds read high, scaled: buffer 0, activator control 100;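 note: assay conditions were tuned for KCNQ1 rather than KCNQ2 modulators; signal is max minus min fluorescence divided by baseline after thallium stimulus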
# Potassium voltage-gated channel subfamily KQT member 2 (Rattus norvegicus), sequence (O88943 whole entry, looked up): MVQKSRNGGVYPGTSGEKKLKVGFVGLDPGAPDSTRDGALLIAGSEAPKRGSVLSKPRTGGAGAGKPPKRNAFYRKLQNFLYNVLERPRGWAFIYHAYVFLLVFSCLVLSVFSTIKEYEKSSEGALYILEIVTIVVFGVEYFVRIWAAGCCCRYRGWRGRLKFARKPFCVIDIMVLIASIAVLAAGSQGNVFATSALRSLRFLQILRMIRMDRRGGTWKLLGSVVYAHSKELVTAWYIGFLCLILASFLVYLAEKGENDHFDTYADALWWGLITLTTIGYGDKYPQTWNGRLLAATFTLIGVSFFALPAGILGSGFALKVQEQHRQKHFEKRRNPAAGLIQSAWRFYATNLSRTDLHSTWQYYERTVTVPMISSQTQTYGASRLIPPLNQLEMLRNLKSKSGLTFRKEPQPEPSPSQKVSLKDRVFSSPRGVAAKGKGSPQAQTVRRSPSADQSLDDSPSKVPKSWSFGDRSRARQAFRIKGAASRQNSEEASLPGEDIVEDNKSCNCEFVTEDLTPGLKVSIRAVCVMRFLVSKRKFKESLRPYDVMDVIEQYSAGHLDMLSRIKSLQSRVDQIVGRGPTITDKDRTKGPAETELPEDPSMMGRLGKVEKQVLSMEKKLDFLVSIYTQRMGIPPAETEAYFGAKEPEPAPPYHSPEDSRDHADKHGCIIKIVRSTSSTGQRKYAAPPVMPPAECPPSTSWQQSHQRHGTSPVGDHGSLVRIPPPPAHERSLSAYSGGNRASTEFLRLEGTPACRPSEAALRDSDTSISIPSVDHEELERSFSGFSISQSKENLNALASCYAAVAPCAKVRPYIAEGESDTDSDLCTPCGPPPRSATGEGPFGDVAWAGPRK
# [4] = biological target: Potassium voltage-gated channel subfamily KQT member 1 (Homo sapiens) (UniProt P51787); experiment: KCNQ1 activators by electrophysiology – IonWorks patch clamp, KCNQ1-CHO cells, orthogonal assay for KCNQ1 potentiator project, confirmation (AID 493184;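 active = current rise at least 3 SD above the untreated control mean in each of two repeat wells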); settings: automated patch clamp current, at 10 µM; active compounds read high
# Outline: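 Read-out: Percent current increase versus pre-compound level | Assay system: CHO cells carrying KCNQ1 | Measured by: Automated perforated-patch electrophysiology | Medium: External bath solution at pH 7.4 | Dosing: One dose, 10 µM final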
Compound,outcome [1],outcome [2],outcome [3],outcome [4],activation [1],potentiation [2],potentiation [3]
C[C@@H](NC(=O)[C@@H]1Cc2ccccc2CN1)C(=O)NC1CCCC1,inactive,inactive,inactive,inactive,,,
CC(Oc1ccc(Br)cc1)C(=O)N1CCC(C(N)=O)CC1 (stereo not given),inactive,inactive,inactive,inactive,,,
Cc1ccc(NC(=O)C(=O)NNC(=O)c2cccs2)cc1,,,,inactive,337% (active),88.5% (active),326% (active)
O=c1c2ccccc2nc(-c2cccc(Cl)c2)n1O,,,,inactive,358% (active),100% (active),327% (active)
CC(C)(C)CC(C)(C)NCC(O)COCCOc1ccc(Br)cc1 (stereo not given),inactive,inactive,inactive,inactive,,,
CCCn1c(=S)[nH]c2ccccc2c1=O,,,,inactive,153% (active),18.5% (active),168% (active)
O=c1cc(-c2ccccc2)cc(-c2ccccc2)n1O,,,,inactive,254% (active),87.5% (active),322% (active)
Cc1noc(C)c1CSc1ncnc2sc3c(c12)CCCCC3,,,,inactive,175% (active),60% (active),178% (active)
CCOc1ccc(C(=O)NC(=S)N(Cc2ccccc2)Cc2ccccc2)cc1,,,,inactive,395% (active),296% (active),522% (active)
CSc1nsc(SCC(=O)Nc2ccccc2)n1,inactive,inactive,inactive,inactive,,,
CCOC(=O)CSc1nc2ccccc2c(=O)n1-c1ccc(C)cn1,inactive,inactive,inactive,inactive,,,
Cc1ccc(C)c(NC(=S)N(Cc2ccco2)C(C)c2cccs2)c1 (stereo not given),inactive,inactive,inactive,inactive,,,
Cc1cc(C)n(-c2nc3ccccc3nc2N2CCN(C(=O)c3ccc(Cl)cc3)CC2)n1,inactive,inactive,inactive,inactive,,,
CN(C)CC1CCCCC1OC(=O)/C=C/c1ccc(Cl)cc1Cl (stereo not given),inactive,inactive,inactive,inactive,,,
Cn1c(O)c(N=Nc2nc(-c3ccccc3)cs2)c2ccccc21,,,,inactive,510% (active),385% (active),677% (active)
CCCCn1c(N)c(N(CC)C(=O)CSCc2c(C)noc2C)c(=O)[nH]c1=O,inactive,inactive,inactive,inactive,,,
CC(=O)c1c(N)[nH]c(-c2ccccc2)nc1=S,inactive,inactive,inactive,inactive,,,
CCc1ccc2c(c1)c(N=NC1=NC(=O)CS1)c(O)n2C,,,inactive,inactive,162% (active),30% (active),
Cc1cc(C)n(/N=C/c2cc(Cl)cc(Cl)c2O)c(=O)c1,inactive,inactive,inactive,inactive,,,
COc1cc2c(cc1OC)CN(C(=O)CNC(=O)c1ccc(OC(F)F)cc1)CC2,inactive,inactive,inactive,inactive,,,

Compound,outcome [1],outcome [2],outcome [3],outcome [4],activation [1],potentiation [2],potentiation [3]
O=C(NC(=S)Nc1ccccc1N1CCCC1)c1ccc([N+](=O)[O-])cc1,,,,inactive,161% (active),100% (active),218% (active)
Cc1sc2nc(CSc3ccccc3)nc(N3CCN(C)CC3)c2c1C,inactive,inactive,inactive,inactive,,,
COc1ccc2nc(/N=C/c3c(C)[nH]n(-c4ccc(C)cc4C)c3=O)sc2c1,,,,inactive,232% (active),113% (active),306% (active)
COc1ccc2c(CCNC(=O)CN3C(=O)c4ccccc4C3=O)c[nH]c2c1,inactive,inactive,inactive,inactive,,,
O=C(NC(=S)N1CCN(c2ccccc2)CC1)c1c(F)cccc1F,inactive,inactive,inactive,inactive,,,
CSC(=S)N/N=C/c1ccccc1,,,,inactive,245% (active),48.5% (active),226% (active)
NC(N)=N/N=C/c1ccccc1OC(F)F,inactive,inactive,inactive,inactive,,,
O=C(c1ccco1)N1CCN(S(=O)(=O)c2ccc(F)cc2)CC1,inactive,inactive,inactive,inactive,,,
CCCS(=O)(=O)c1c(S(=O)(=O)CCC)c2c(C(N)=O)cccn2c1C(=O)c1ccc(F)cc1,inactive,inactive,inactive,inactive,,,
CCC/C=N/NC(=O)c1[nH]c2c([N+](=O)[O-])cccc2c1C,inactive,inactive,inactive,inactive,,,
O=C(COC(=O)C1C2CC3OC(=O)C1C3C2)Nc1ccc(Cl)cc1 (stereo not given),inactive,inactive,inactive,inactive,,,
CC(C)CN=Cc1c(O)c([N+](=O)[O-])cc2oc3c(c12)CCCC3,inactive,inactive,inactive,inactive,,,
C=CCn1c(=S)[nH]c2sc3c(c2c1=O)CCCC3,,,,inactive,294% (active),97% (active),294% (active)
COc1cc(CN(C)CC2CCCN(CCc3cccc(C(F)(F)F)c3)C2)ccc1O (stereo not given),inactive,,inactive,inactive,,43% (active),
CC(C)CC(=O)NC(=S)Nc1nc(-c2ccccc2)cs1,,,,inactive,284% (active),152% (active),316% (active)
Cc1ccc(OCCCC(=O)NCc2ccco2)c(C)c1,inactive,inactive,inactive,inactive,,,
CCOC(=O)c1c(-c2ccc(C)o2)csc1NC(=S)NC(=O)N(C)C,,,,inactive,266% (active),171% (active),314% (active)
Cc1ccc(C(=O)COC(=O)COc2ccccc2C)cc1,inactive,inactive,inactive,inactive,,,
COC(=O)c1sccc1NC(=O)CSc1ccccc1NS(=O)(=O)c1ccc(Cl)cc1,inactive,,inactive,inactive,,17.5% (active),
S=C1NC2(CCCCC2)Cc2ccccc21,inactive,inactive,inactive,inactive,,,

Compound,outcome [1],outcome [2],outcome [3],outcome [4],activation [1],potentiation [2],potentiation [3]
CC(C)(C)c1ccc(Oc2ccc(N)cn2)cc1,,,,inactive,260% (active),81.5% (active),282% (active)
COc1cc(OC)cc(C(=O)Nc2nnc(SCC(=O)NCc3ccco3)s2)c1,,,,inactive,150% (active),30% (active),158% (active)
Cc1cccn2c(=O)nc(SCC(=O)N3N=C(c4cccs4)CC3c3ccc(F)cc3)nc12 (stereo not given),inactive,inactive,inactive,inactive,,,
CCC(C)NC(=O)c1cc(Cl)c(NC(=O)C2=C(C)OCCS2)cc1OC (stereo not given),inactive,inactive,inactive,inactive,,,
C=CCNC(=S)Nc1sc2c(c1C(=O)OCC)CC(C(C)C)OC2 (stereo not given),,,,inactive,268% (active),132% (active),246% (active)
Cc1ccc(C)c(NC(=S)NC(=O)c2cncc(Br)c2)c1,inactive,,inactive,inactive,,18.5% (active),
COCCNC(=O)CN(C)S(=O)(=O)c1ccc(Br)cc1,inactive,inactive,inactive,inactive,,,
O=C(COc1ncnc2ccc(Br)cc12)Nc1ccc(N2CCOCC2)cc1,inactive,inactive,inactive,inactive,,,
O=c1[nH]sc2ccccc12,inactive,inactive,inactive,inactive,,,
CCC(C)CCCCCCCCCCC(=O)O (stereo not given),,,,inactive,382% (active),318% (active),302% (active)
CC(C)n1cc(NC(=O)c2cc(-c3ccccc3)on2)cn1,,,,inactive,182% (active),35.5% (active),236% (active)
C=CCn1c(-c2cc(-c3ccc(C)cc3)nc3ccccc23)n[nH]c1=S,,,,inactive,138% (active),108% (active),170% (active)
Cc1onc(-c2ccccc2Cl)c1C(=O)Nc1ccccc1O,inactive,inactive,inactive,inactive,,,
O=C(O)c1ccc2c(c1)C(=O)N(c1ccc(Cl)cn1)C2=O,inactive,inactive,inactive,inactive,,,
CN(C)c1ccc(NC(=O)COC(=O)c2cc(Cl)ccc2[N+](=O)[O-])cc1,inactive,inactive,inactive,inactive,,,
CC(=O)c1c(C)[nH]c(C(=O)OCc2nc3ccsc3c(=O)[nH]2)c1C,inactive,inactive,inactive,inactive,,,
CC(C)NC(=O)/C(=C/c1cn(-c2ccccc2)nc1-c1cccc([N+](=O)[O-])c1)NC(=O)c1ccccc1,inactive,inactive,inactive,inactive,,,
CCOc1ccc(S(=O)(=O)Nc2cc(OC)ccc2OC)cc1,inactive,inactive,inactive,inactive,,,
Cc1csc(NC(=S)NC(=O)c2ccccc2)n1,inactive,,,inactive,,32% (active),156% (active)
O=C(COc1ccccc1Cl)N(Cc1cccs1)C1CCS(=O)(=O)C1 (stereo not given),inactive,inactive,inactive,inactive,,,
